Experimental data from ChEMBL document CHEMBL4706616, “Design, synthesis, and evaluation of substituted 2-acylamide-1,3-benzo[d]zole analogues as agents against MDR- and XDR-MTB” (Eur J Med Chem, 2021).
Converted amounts (≈) assume the structure as drawn.

Legend:
[1] = system: HEK293; assay: Cytotoxicity against human HEK293 cells assessed as reduction in cell viability incubated for 48 hrs by CCK8 assay; format: cell-based; settings: HEK293, 48 h
[2] = system: Mycobacterium tuberculosis; assay: Antitubercular activity against Mycobacterium tuberculosis H37Rv assessed as bacterial growth inhibition by MABA; format: functional
[3] = Acute toxicity in BALB/c mouse at 1000 mg/kg, po measured after 7 days; format: organism-based; settings: in vivo, 168 h, time 7 day
Outline: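 SPF female BALB/c mice, 18–22 g, groups of six; single 1000 mg/kg oral gavage in 0.5% CMC-Na; housed at 20–24°C; surviving mice counted over the observation period (14 days per methods, 7 days per results text).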

[4] = Selectivity index, ratio of IC50 for human HEK293 cells to MIC for Mycobacterium tuberculosis; format: toxicity; settings: read-out: Selectivity Index
Outline: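 Ratio of HEK-293 IC50 (µM) to anti-Mtb MIC (µM).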

[5] = AUC (0 to t) in Sprague-Dawley rat at 40 mg/kg, po measured upto 8 hrs by LC-MS/MS analysis; format: ADME, organism-based; set-up: route oral, dose 40 mg/kg, time <=8; settings: in vivo
Outline: (§1)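 Male SPF SD rats (180–220 g), fasted overnight, fed 4 h post-dose; single 40 mg/kg oral dose suspended in 5% DMSO/10% Solutol/85% water; n=3. Jugular blood at 0.25–8 h, plasma protein precipitated with MeOH containing internal standard, analysed by LC-MS/MS; AUC, Cmax, Tmax, MRT from plasma concentration data; mean ± SD.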

[6] = Mean residence time in Sprague-Dawley rat at 40 mg/kg, po measured upto 8 hrs by LC-MS/MS analysis; format: ADME, organism-based; settings: in vivo; outline: as §1
[7] = system: Staphylococcus aureus; assay: Antibacterial activity against methicillin-resistant Staphylococcus aureus ATCC 33591 assessed as bacterial growth inhibition incubated for 18 hrs by agar dilution method; format: functional
[8] = system: Klebsiella pneumoniae; assay: Antibacterial activity against ESBLs positive Klebsiella pneumoniae ATCC 700603 assessed as bacterial growth inhibition incubated for 18 hrs by agar dilution method; format: functional
[9] = system: Staphylococcus epidermidis; assay: Antibacterial activity against methicillin-sensitive Staphylococcus epidermidis ATCC 12228 assessed as bacterial growth inhibition incubated for 18 hrs by agar dilution method; format: functional
[10] = Cmax in Sprague-Dawley rat at 40 mg/kg, po measured upto 8 hrs by LC-MS/MS analysis; format: ADME, organism-based; set-up: route oral, dose 40 mg/kg, time <=8; settings: in vivo; outline: as §1
[11] = Tmax in Sprague-Dawley rat at 40 mg/kg, po measured upto 8 hrs by LC-MS/MS analysis; format: ADME, organism-based; settings: in vivo; outline: as §1
[12] = system: Acinetobacter calcoaceticus; assay: Antibacterial activity against Acinetobacter calcoaceticus ATCC 19606 assessed as bacterial growth inhibition incubated for 18 hrs by agar dilution method; format: functional
[13] = system: Klebsiella pneumoniae; assay: Antibacterial activity against ESBLs negative Klebsiella pneumoniae 7 assessed as bacterial growth inhibition incubated for 18 hrs by agar dilution method; format: functional
[14] = system: Enterococcus faecalis; assay: Antibacterial activity against Vancomycin-susceptible Enterococcus faecalis ATCC 29212 assessed as bacterial growth inhibition incubated for 18 hrs by agar dilution method; format: functional
[15] = system: Escherichia coli; assay: Antibacterial activity against ESBLs negative Escherichia coli ATCC 25922 assessed as bacterial growth inhibition incubated for 18 hrs by agar dilution method; format: functional
[16] = system: Enterococcus faecium; assay: Antibacterial activity against vancomycin-resistant Enterococcus faecium ATCC 700221 assessed as bacterial growth inhibition incubated for 18 hrs by agar dilution method; format: functional
[17] = system: Pseudomonas aeruginosa; assay: Antibacterial activity against Pseudomonas aeruginosa ATCC 27853 assessed as bacterial growth inhibition incubated for 18 hrs by agar dilution method; format: functional
[18] = system: Staphylococcus aureus; assay: Antibacterial activity against methicillin-sensitive Staphylococcus aureus ATCC 29213 assessed as bacterial growth inhibition incubated for 18 hrs by agar dilution method; format: functional

Cc1nnsc1C(=O)Nc1nc2cc(-c3cccnc3)ccc2o1
IC50 [1]: 54.9 µM
MIC [2]: 2.96 µM (≈ 0.999 µg/mL)

Cc1nnsc1C(=O)Nc1nc2c(ccc3ncccc32)o1
IC50 [1]: 59 µM
MIC [2]: 103 µM (≈ 32 µg/mL)

COC(=O)c1ccc(-c2ccc3oc(NC(=O)c4snnc4C)nc3c2)cc1
MIC [2]: 1.27 µM (≈ 0.501 µg/mL)

COC(=O)c1ccc2oc(NC(=O)c3snnc3C)nc2c1
MIC [2]: 3.14 µM (≈ 1 µg/mL)

Cc1nnsc1C(=O)Nc1nc2cc(F)ccc2o1
IC50 [1]: 42 µM
MIC [2]: 0.45 µM (≈ 0.125 µg/mL)

Cc1nnsc1C(=O)Nc1nc2c(-c3ccccn3)cccc2o1
MIC [2]: 23.7 µM (≈ 8 µg/mL)

Cc1nnsc1C(=O)Nc1nc2c(Br)cccc2o1
IC50 [1]: 10.6 µM
MIC [2]: 1.47 µM (≈ 0.499 µg/mL)

CN[C@@H]1[C@H](O[C@H]2[C@H](O[C@H]3[C@H](O)[C@@H](O)[C@H](N=C(N)N)[C@@H](O)[C@@H]3N=C(N)N)O[C@@H](C)[C@]2(O)C=O)O[C@@H](CO)[C@H](O)[C@H]1O [STREPTOMYCIN]
MIC [2]: < 0.69 µM

O=C(Nc1nc2ccccc2o1)c1ccccc1
IC50 [1]: > 100 µM
MIC [2]: 269 µM (≈ 64 µg/mL)

Cc1nnsc1C(=O)Nc1nc2cc(Cl)ccc2o1
Activity [3]: Non-Toxic
IC50 [1]: 6.65 µM
selectivity ratio [4]: 4
MIC [2]: 0.42 µM (≈ 0.124 µg/mL)

Cc1nnsc1C(=O)Nc1nc2cc(C(C)(C)C)ccc2o1
AUC(0-t) at 8 h [5]: 24800 ng·h/mL
Activity [3]: Non-Toxic
MRT [6]: 5.26 h
MIC [7]: 6.32 µM (≈ 2 µg/mL)
MIC [8]: > 405 µM
MIC [9]: 6.32 µM (≈ 2 µg/mL)
Cmax [10]: 6840 ng/mL
Tmax [11]: ≥ 8 h
IC50 [1]: 6.73 µM
MIC [12]: > 405 µM
MIC [13]: > 405 µM
MIC [14]: 12.6 µM (≈ 4 µg/mL)
MIC [15]: > 405 µM
MIC [16]: 12.6 µM (≈ 4 µg/mL)
MIC [17]: > 405 µM
selectivity ratio [4]: 17
MIC [18]: 6.32 µM (≈ 2 µg/mL)
MIC [2]: 0.4 µM (≈ 0.127 µg/mL)

Cc1nnsc1C(=O)Nc1nc2ccccc2[nH]1
IC50 [1]: > 100 µM
MIC [2]: 30.9 µM (≈ 8 µg/mL)

Cc1nnsc1C(=O)Nc1nc2cc(Br)ccc2o1
IC50 [1]: 45 µM
MIC [2]: 2.95 µM (≈ 1 µg/mL)

Cc1nnsc1C(=O)Nc1nc2cc(N3CCOCC3)ccc2o1
IC50 [1]: 18.3 µM
MIC [2]: 11.6 µM (≈ 4 µg/mL)

Cc1nnsc1C(=O)Nc1nc2c(ccc3ccccc32)o1
IC50 [1]: 80.9 µM
MIC [2]: 103 µM (≈ 32 µg/mL)

Cc1nnsc1C(=O)Nc1nc2ncccc2o1
IC50 [1]: 15.2 µM
MIC [2]: 7.66 µM (≈ 2 µg/mL)

Cc1nnsc1C(=O)Nc1nc2ccccc2s1
IC50 [1]: > 100 µM
MIC [2]: 28.9 µM (≈ 8 µg/mL)

O=C(Nc1nc2ccccc2o1)c1cccs1
IC50 [1]: 81.9 µM
MIC [2]: 16.4 µM (≈ 4 µg/mL)

Cc1nnsc1C(=O)Nc1nc2c(OCc3ccccn3)cccc2o1
IC50 [1]: 61.8 µM
MIC [2]: 5.44 µM (≈ 2 µg/mL)

O=C(Nc1nc2ccccc2o1)c1ccc(Cl)s1
MIC [2]: 14.3 µM (≈ 4 µg/mL)

Cc1nnsc1C(=O)Nc1nc2c(ccc3cccnc32)o1
MIC [2]: 103 µM (≈ 32 µg/mL)

O=C(Nc1nc2ccccc2o1)c1ccco1
IC50 [1]: > 100 µM
MIC [2]: 17.5 µM (≈ 4 µg/mL)

Cc1nnsc1C(=O)Nc1nc2cc(-c3cnn(C)c3)ccc2o1
MIC [2]: 1.47 µM (≈ 0.5 µg/mL)

Cc1nnsc1C(=O)Nc1nc2cc(-c3ccncc3)ccc2o1
MIC [2]: 1.48 µM (≈ 0.499 µg/mL)

CO[C@H]1/C=C/O[C@@]2(C)Oc3c(C)c(O)c4c(O)c(c(/C=N/N5CCN(C)CC5)c(O)c4c3C2=O)NC(=O)/C(C)=C\C=C\[C@H](C)[C@H](O)[C@@H](C)[C@@H](O)[C@@H](C)[C@H](OC(C)=O)[C@@H]1C [RIFAMPIN]
MIC [2]: < 0.61 µM

Cc1nnsc1C(=O)Nc1nc2c(Oc3ncccn3)cccc2o1
AUC(0-t) at 8 h [5]: 38 ng·h/mL
MRT [6]: 4.12 h
Cmax [10]: 6.93 ng/mL
Tmax [11]: 2.83 h
IC50 [1]: > 100 µM
selectivity ratio [4]: > 18
MIC [2]: 2.82 µM (≈ 0.999 µg/mL)

NNC(=O)c1ccncc1 [ISONIAZID]
MIC [2]: < 3.65 µM

Cc1nnsc1C(=O)Nc1nc2ccc(C(C)(C)C)cc2o1
IC50 [1]: 2.42 µM
MIC [2]: 3.16 µM (≈ 1 µg/mL)

Cc1nnsc1C(=O)Nc1nc2ccccc2o1
IC50 [1]: 19.6 µM
MIC [2]: 0.48 µM (≈ 0.125 µg/mL)

Cc1ccc2oc(NC(=O)c3snnc3C)nc2c1
IC50 [1]: 21.9 µM
MIC [2]: 1.82 µM (≈ 0.499 µg/mL)

Cc1nnsc1C(=O)Nc1nc2ccc(Cl)cc2o1
IC50 [1]: 7.14 µM
MIC [2]: 0.42 µM (≈ 0.124 µg/mL)

Cc1nnsc1C(=O)Nc1nc2cc(-c3ccccn3)ccc2o1
AUC(0-t) at 8 h [5]: 27800 ng·h/mL
Activity [3]: Non-Toxic
MRT [6]: 5.59 h
MIC [7]: 1.48 µM (≈ 0.499 µg/mL)
MIC [8]: > 379 µM
MIC [9]: 2.96 µM (≈ 0.999 µg/mL)
Cmax [10]: 9050 ng/mL
Tmax [11]: ≥ 8 h
IC50 [1]: > 100 µM
MIC [12]: > 379 µM
MIC [13]: > 379 µM
MIC [14]: 11.9 µM (≈ 4 µg/mL)
MIC [15]: > 379 µM
MIC [16]: 5.93 µM (≈ 2 µg/mL)
MIC [17]: > 379 µM
selectivity ratio [4]: > 270
MIC [18]: 5.93 µM (≈ 2 µg/mL)
MIC [2]: 0.74 µM (≈ 0.25 µg/mL)

CC[C@@H](CO)NCCN[C@@H](CC)CO [ETHAMBUTOL]
MIC [2]: < 2.45 µM
